# Measurements: PubChem BioAssay
# Activity calls are given as the source filed them.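 Rule for the calls, unless noted: active = inhibition at or above 50% at 10 µM; inactive = inhibition below 50%.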
# Experiments:
# [1] = inhibitors of TNFa-induced NFkB p65 translocation, primary screen, imaging, HUVEC, MLSMR starter and 10KST1 sets (AID 438;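 active = inhibition above 20% together with a positive visual image hit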;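 note: compound added about 3h40 before a 20 min TNFalpha stimulation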;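 for inhibition: signal is the nuclear over cytoplasmic p65 intensity ratio per well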); conditions: HUVEC TNFa-induced p65 nuclear translocation; cell count: measured here: nuclei count (cytotoxicity indicator), at 2.08 µM; inhibition: at 2 µM, stronger effect = higher value, 0% TNFa-plus-vehicle, 100% no-TNFa wells
# [2] = inhibitors of mutant huntingtin aggregation, primary screen, imaging, exon1htt(103Q)mCFP cells, high-content imaging (AID 483;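 active = visual image review flags a hit and inhibition of aggregation exceeds 20%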;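 note: compound exposure lasted 3 days before fixation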;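 for nuclei count: percent of the per-plate median nuclei count of sample wells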); conditions: exon1htt(103Q)mCFP cell line, aggregate imaging, at 2 µM; inhibition of aggregation: stronger effect = higher value; nuclei count: measured here: cell count, toxicity
# [3] = inhibitors of E-selectin induction by TNFa, primary screen, imaging, HUVEC, immunofluorescence, MLSMR starter and 10KST1 sets (AID 487;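 active = visually confirmed hit in the image check and inhibition above 20%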;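 for inhibition: signal is fraction of cell area covered by stained E-selectin grains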;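 for nuclei count: 100% = median nuclei count of all wells on the same plate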); conditions: HUVEC TNFalpha-induced E-selectin immunofluorescence imaging, at 2 µM; inhibition: stronger effect = higher value; nuclei count: measured here: cell number, toxicity
# [4] = molecular target: Voltage-gated potassium channel subunit beta-2 (Rattus norvegicus) (UniProt P62483); assay: KvBeta enzyme negative modulators, primary screen, biochemical, NADPH fluorescence (AID 622;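 active = fluorescence slope higher than the sample average by over 3 SD, cut at about -0.22 in these data, passing the limit was not always enough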;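 note: slope of raw intensity against log time taken from 70 to 1610 s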); conditions: recombinant KvBeta, 4-cyanobenzaldehyde reduction, at 10 µM, stronger effect = higher value
# Chain of Voltage-gated potassium channel subunit beta-2 (Rattus norvegicus) (P62483 whole entry, looked up): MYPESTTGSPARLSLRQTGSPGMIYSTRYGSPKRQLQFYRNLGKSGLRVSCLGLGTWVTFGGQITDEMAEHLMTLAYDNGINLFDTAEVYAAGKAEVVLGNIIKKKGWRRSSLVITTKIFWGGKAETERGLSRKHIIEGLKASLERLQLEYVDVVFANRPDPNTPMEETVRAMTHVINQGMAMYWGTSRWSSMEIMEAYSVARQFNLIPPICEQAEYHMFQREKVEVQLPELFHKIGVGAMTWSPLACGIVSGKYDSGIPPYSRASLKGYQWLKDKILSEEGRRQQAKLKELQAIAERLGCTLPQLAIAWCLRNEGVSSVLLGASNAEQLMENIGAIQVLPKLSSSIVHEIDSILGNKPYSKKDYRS
# [5] = molecular target: Voltage-gated potassium channel subunit beta-2 (Rattus norvegicus) (UniProt P62483); assay: KvBeta positive modulators, primary screen, biochemical, NADPH fluorescence (AID 623;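 active = NADPH fluorescence slope more negative than the mean of all samples by about 3 SD, 99.7% confidence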;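 note: fluorescence intensity change per second fitted from 20 to 320 s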); conditions: Recombinant KvBeta, NADPH fluorescence decrease slope, 10 min; at 10 µM; stronger effect = lower value
# [6] = molecular target: Muscarinic acetylcholine receptor M4 (Homo sapiens) (UniProt P08173); assay: compounds altering M4/GIRK thallium flux, either direction, primary screen, M4 allosteric agonist project, cell-based, HEK293 M4/GIRK, BTC-AM (AID 625;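 active = fluorescence slope after compound addition differing from the mean of all tested samples at 99.7% confidence, mostly higher but some lower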;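 note: thallium influx through GIRK channels coupled to M4 in HEK293 cells with BTC-AM dye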); conditions: at 10 µM, actives lie on both sides
# Chain of Muscarinic acetylcholine receptor M4 (Homo sapiens) (P08173 whole entry, looked up): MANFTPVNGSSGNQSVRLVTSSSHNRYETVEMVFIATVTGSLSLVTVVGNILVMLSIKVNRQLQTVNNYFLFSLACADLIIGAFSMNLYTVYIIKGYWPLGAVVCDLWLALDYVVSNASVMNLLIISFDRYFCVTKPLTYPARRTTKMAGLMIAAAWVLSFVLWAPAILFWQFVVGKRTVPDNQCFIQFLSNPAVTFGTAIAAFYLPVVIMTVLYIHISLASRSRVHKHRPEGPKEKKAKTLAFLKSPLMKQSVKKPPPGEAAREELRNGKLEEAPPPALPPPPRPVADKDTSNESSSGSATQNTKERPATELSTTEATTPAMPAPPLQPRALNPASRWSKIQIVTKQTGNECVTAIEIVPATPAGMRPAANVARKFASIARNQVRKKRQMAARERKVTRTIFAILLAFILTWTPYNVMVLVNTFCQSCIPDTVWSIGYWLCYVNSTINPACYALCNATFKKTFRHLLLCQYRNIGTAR
# Outline: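 Material – HEK293 cells with M4 receptor and GIRK channels · Buffer or medium – pH 7.3 thallium assay buffer · Doses – one dose, 10 µM final · Timing – cells overnight at 37 °C, BTC-AM loading 1 h, reads 2 min total · Measured by – kinetic fluorescence with BTC-AM dye · Controls – carbachol and DMSO controls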
# [7] = inhibitors of Sendai virus-induced IRF3 signaling, primary screen, TLR/RLR signaling modifier project, cell-based, Sendai virus stimulus, luciferase, 10K MLSCN set (AID 602276); conditions: HEK293 RL24 IRF3 luciferase reporter, at 10 µM, stronger effect = higher value;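 note: firefly luciferase from ISG56 promoter only with Renilla not read in this screen; 0% = Sendai virus plus DMSO and 100% = medium plus DMSO without virus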
# [8] = inhibitors of poly I:C-induced TLR3 signaling, primary screen, cell-based, poly I:C stimulus, luciferase, 10K MLSCN set (AID 602277;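 active = inhibition of the reporter signal at or above 50%; inactive = inhibition below 50%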); conditions: HEK293-TLR3 RL24 IRF3 luciferase reporter, at 10 µM, stronger effect = higher value
SMILES,cell count [1],inhibition [1],inhibition of aggregation [2],nuclei count [2],inhibition [3],nuclei count [3],fluorescence slope [4],NADPH fluorescence slope [5],fluorescence slope [6],inhibition [7],inhibition [8]
COc1cc(-c2nnc(SCC(=O)c3ccc(C)cc3)o2)cc(OC)c1OC,378,1.7% (inactive),-8.1% (inactive),87.7%,28.9% (inactive),83.6%,-0.607 (inactive),2.5e-05 (inactive),0.00366 (inactive),-8.63% (inactive),-7.77% (inactive)
Cc1cc(C)n(CCCNC(=O)c2ccc(S(=O)(=O)NCc3ccco3)cc2)n1,682,-4.4% (inactive),-3.9% (inactive),108%,-9.9% (inactive),136%,-0.562 (inactive),-8.3e-05 (inactive),0.00603 (inactive),18.9% (inactive),23% (inactive)
Cc1cccc(N(C)C(=O)c2cc3cc4ccc(C)cc4nc3o2)c1,214,-0.3% (inactive),11.5% (inactive),92.4%,-24.7% (inactive),109%,-0.396 (inactive),-2.9e-05 (inactive),0.00523 (inactive),37.8% (inactive),-34.7% (inactive)
CCCn1c(SCC(=O)Nc2nnc(-c3ccccc3)s2)nnc1-c1ccccn1,591,-5.1% (inactive),14.9% (inactive),45.4%,7% (inactive),105%,-0.376 (inactive),1.2e-05 (inactive),0.00563 (inactive),-15.8% (inactive),-30% (inactive)
CCOC(=O)C1=C(CC)Nc2ccccc2N=C1NC(=O)Nc1ccccc1OC,485,-12.3% (inactive),7.2% (inactive),116%,-15% (inactive),119%,-0.593 (inactive),2.9e-06 (inactive),0.00703 (inactive),26.2% (inactive),38.4% (inactive)
COc1cccc(CC(NC(C)=O)C(=O)NC2CCN(c3c4c(nc5ncnn35)CCC4)CC2)c1 (stereo not drawn),767,-6.8% (inactive),-4.2% (inactive),114%,-37.8% (inactive),140%,-0.464 (inactive),-5.8e-05 (inactive),0.00506 (inactive),17.1% (inactive),22.9% (inactive)
COC(=O)CCCCCNc1ccc(C(=O)OC)cc1N,292,7.7% (inactive),12.1% (inactive),92.9%,-71.5% (inactive),122%,-0.341 (inactive),-6.2e-05 (inactive),0.00505 (inactive),6.15% (inactive),18.3% (inactive)
N#CC(C(=O)CCN1C(=O)C2CC=CCC2C1=O)c1nc2ccccc2[nH]1 (stereo not drawn),286,-5.7% (inactive),4.5% (inactive),93.8%,-88.1% (inactive),123%,-0.524 (inactive),5.4e-05 (inactive),0.00584 (inactive),18.4% (inactive),17.1% (inactive)
